For one series, the system named is Enterovirus. Description: The minimum inhibitory concentration (MIC) required to inhibit rhinovirus type 34 induced cytopathic effect (CPE) on WISH cells. It counts as functional. In a few lines:
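WISH cells grown 18–24 h to monolayers. Serial 2-fold drug dilutions applied, then 320 CCID50 of rhinovirus type 34 added; sealed plates incubated 72 h at 33 °C. Cell, virus and toxicity controls included.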
On the technique in general: Protection from cytopathic effect is a common read-out in antiviral testing.

Series [1] is described as follows: (§1) The antiviral index is defined as MCC/MIC. The format is functional.
A short description of series [2]: The minimum cytotoxic concentration (MCC) reducing cell viability on WISH cells. It counts as cell-based. The conditions noted are these: human. In a few lines: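 Uninfected WISH cell monolayers, grown 18–24 h, were given serial 2-fold drug dilutions (cells + medium + drug) and incubated at 33 °C for 72 h. Cells were examined microscopically.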
The test system of a further series is L1210. Description: In vitro inhibition of L1210 leukemia cell growth. The format is functional. The conditions noted are these: Mus musculus, read-out: ID50 (the source's name).
The species named for series [3] is Mus musculus. The experiment in a line: Mean weight change (day 5 wt minus day 1 wt) of the treated mice to the mean weight change of the control mice in grams. The format is functional. In a few lines:
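CD2F1 mice given 10⁶ P388 cells ip, then ip treatment once daily for 5 days starting at 24 h. Toxicity is the mean weight change (day 5 minus day 1) of treated mice minus that of control mice, in grams.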

A short description of series [4]: as §1. It counts as ADME. The following applies: read-out: Antiviral index. In outline: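 Rhinovirus type 34 on WISH cell monolayers grown 18–24 h. Serial 2-fold drug dilutions were added with 320 CCID50 of virus and incubated at 33 °C for 72 h. CPE was scored microscopically on a 0–4 scale. […] AI = MCC/MIC.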
In series [5] the test system is Mus musculus. Description: Compound (50 mg/kg) was tested against intraperitoneally implanted P388 leukemia in mice. It counts as functional. In outline: (§2)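 CD2F1 mice, groups of six, inoculated ip with 10⁶ P388 leukemia cells; ip treatment started 24 h after inoculation, once daily for 5 days. Read-out is %T/C = (mean survival time of treated mice in days / mean survival time of controls) × 100, with ≥120 taken as moderate activity.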

For series [6], the system named is Mus musculus. Description: Compound (400 mg/kg) was tested against intraperitoneally implanted P388 leukemia in mice. The format is functional. In outline:
as §2

Series [7] has as its system Mus musculus. Description: Compound (600 mg/kg) was tested against intraperitoneally implanted P388 leukemia in mice. The format is functional. In outline: as §2
Series [8] has as its system Mus musculus. Description: Compound (200 mg/kg) was tested against intraperitoneally implanted P388 leukemia in mice. It counts as functional. In a few lines:
as §2

Series [9] concerns Mus musculus. The experiment in a line: Compound (100 mg/kg) was tested against intraperitoneally implanted P388 leukemia in mice. The format is functional. In outline: as §2

Molecules are shown by their SMILES. Values after ≈ are worked out from the molar mass of the structure shown.

As for `Nc1ccn([C@@H]2O[C@H](CO)[C@@H](O)[C@H]2O)c(=O)c1`, the MIC in the series with Enterovirus was found to be 3.2 mg/L (≈ 13.2 µM). This compound registered an Antiviral index in series [1] of 125. In [2], this compound yielded an MCC of 400 µg/mL. Besides, the IC50 with L1210 is 28.6 µM.

`O=c1cc(O)ccn1[C@@H]1O[C@H](CO)[C@@H](O)[C@H]1O`: the MCC in series [2] came out at 400 µg/mL.

In [2], `Nc1ccn(C2O[C@H](CO)[C@@H](O)[C@H]2O)c(=O)c1[N+](=O)[O-]` (some centres not stated) yielded an MCC above 1000 µg/mL.

The compound `O=c1c([N+](=O)[O-])c(O)ccn1C1O[C@H](CO)[C@@H](O)[C@H]1O` (some centres not stated) displayed an MCC in series [2] of 400 µg/mL.

Consider `O=c1c(Cl)c(O)ccn1C1O[C@H](CO)[C@@H](O)[C@H]1O` (some centres not stated), for which the MCC in [2] was above 1000 µg/mL.

Turning to `O=c1c(Br)c(O)ccn1C1O[C@H](CO)[C@@H](O)[C@H]1O` (some centres not stated), the MCC in series [2] was above 1000 µg/mL.

In the case of `Nc1ccn(C2O[C@H](CO)[C@@H](O)[C@H]2O)c(=O)c1Br` (some centres not stated), in the series on Enterovirus, the MIC was determined as 173 mg/L (≈ 540 µM). In addition, in series [1], the Antiviral index is on record as 4.6. Further, in [2], the MCC was 800 µg/mL. In addition, the IC50 with L1210 is above 31.1 µM.

Compound `Nc1c(F)cn(C2O[C@H](CO)[C@@H](O)[C@H]2O)c(=O)c1F` (some centres not stated) had an MIC in the series with Enterovirus of 28.3 mg/L (≈ 102 µM). Moreover, the Antiviral index in [1] was 14.1. In series [2], this compound gave an MCC of 400 µg/mL. The IC50 in the series on L1210 is above 35.9 µM.

`Nc1cc(=O)n(C2O[C@H](CO)[C@@H](O)[C@H]2O)cc1F` (some centres not stated) yielded an MCC in series [2] of 800 µg/mL.

On to `Nc1ccn(C2O[C@H](CO)[C@@H](O)[C@H]2O)c(=O)c1F` (some centres not stated), for which the Weight change in the series filed under Mus musculus [3] is -3.4 (not active) [middle of 5 runs]. Further, the selectivity ratio in series [4] came out at 308. Besides, the T/C in the series on Mus musculus [5] turned out to be 133; in the series on Mus musculus [6] it was 177; in the series with Mus musculus [7] it was 185; in the series on Mus musculus [8], 158; in the series with Mus musculus [9], 149. Also, in the series with Enterovirus, the MIC amounted to 1.3 mg/L (≈ 5 µM). This compound also showed an MCC in series [2] of 400 µg/mL. Also, the IC50 with L1210 stood at 11.8 µM.

`Nc1ccn(C2O[C@H](CO)[C@@H](O)[C@H]2O)c(=O)c1Cl` (some centres not stated) showed an MIC in the series with Enterovirus of 53.7 mg/L (≈ 194 µM). Further, in [1], the Antiviral index is listed as 7.5. For the same compound, the MCC in series [2] is 400 µg/mL. Also, the IC50 in the series with L1210 was above 36.1 µM.

The record behind these values is ChEMBL document CHEMBL1124849, “Synthesis, antitumor activity, and antiviral activity of 3-substituted 3-deazacytidines and 3-substituted 3-deazauridines” (J Med Chem, 1990).
